Source: ChEMBL document CHEMBL4840361, “Phytochemical Profiling and Biological Testing of the Constituents of the Australian Plant Haemodorum brevisepalum” (2021)
Active and inactive are the calls of the source. The calls are words filed in the database; no cut-off is given here.

What was measured:
Haemonchus contortus [1] = test: Anthelmintic activity against third stage larvae of Haemonchus contortus assessed as inhibition of larval development at 20 uM measured after 7 days by microscopic analysis; type: functional, organism-based; settings: time 7.0 day
How it was run: (§1)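 Exsheathed third-stage larvae (xL3s) of Haemonchus contortus, screened at 20 µM in 96-well plates holding 300 xL3s per well; testing was done at the University of Melbourne.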

Escherichia coli = test: Antibacterial activity against Escherichia coli ATCC 25922 assessed as bacterial growth inhibition at 32 ug/ml measured after 18 hrs by resazurine dye based assay; type: functional, organism-based; settings: dose 32.0 µg/ml
How it was run: (§2)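 Screened through CO-ADD at 32 µg/mL against a panel of five bacteria and two fungi. Run in duplicate (n=2) on different plates. Activity was called when inhibition exceeded 80% with a Z-score above 2.5 in either replicate.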

Cryptococcus neoformans = test: Antifungal activity against Cryptococcus neoformans var. grubii H99 ATCC 208821 assessed as fungal growth inhibition at 32 ug/ml measured after 3 days by resazurine dye based assay; type: functional, organism-based; settings: dose 32.0 µg/ml, time 3.0 day; how it was run: as §2
Haemonchus contortus [2] = test: Anthelmintic activity against third stage larvae of Haemonchus contortus assessed as inhibition of xL3 larval motility at 20 uM measured after 72 hrs; type: functional, organism-based; how it was run: as §1
Candida albicans = test: Antifungal activity against Candida albicans ATCC 90028 assessed as fungal growth inhibition at 32 ug/ml measured after 3 days by resazurine dye based assay relative to control; type: functional; settings: ATCC 90028, 72 h, time 3 day; how it was run: as §2
Staphylococcus aureus = test: Antibacterial activity against Staphylococcus aureus MRSA ATCC 43300 assessed as bacterial growth inhibition at 32 ug/ml measured after 18 hrs by resazurine dye based assay relative to control; type: functional; how it was run: as §2

Structure (SMILES)	Activity (Haemonchus contortus [1])	Activity (Escherichia coli)	Activity (Cryptococcus neoformans)	Activity (Haemonchus contortus [2])	inhibition at 32 µg/mL (Candida albicans) [%]	inhibition at 32 µg/mL (Staphylococcus aureus) [%]
O=C1C(O)=Cc2ccc(O[C@@H]3O[C@H](CO)[C@@H](O)[C@H](O)[C@H]3O)c3cc(-c4ccccc4O)cc1c23	inactive	inactive	inactive	inactive	–	–
CC(=O)OC[C@@H]1O[C@H](Oc2c(OC(C)=O)cc3c4c(ccc(-c5ccccc5)c24)C(=O)OC3)[C@@H](OC(C)=O)[C@H](OC(C)=O)[C@H]1OC(C)=O	–	inactive	inactive	–	–	–
O=c1c(O[C@@H]2O[C@H](CO[C@@H]3O[C@H](CO)[C@@H](O)[C@H](O)[C@H]3O)[C@@H](O)[C@H](O)[C@H]2O)c(-c2ccc(O)c(O)c2)oc2cc(O)cc(O)c12	–	inactive	inactive	–	–	–
O=C1C=Cc2cc(O)c(O[C@@H]3O[C@H](CO)[C@@H](O)[C@H](O)[C@H]3O)c3cc(-c4ccccc4O)cc1c23	inactive	inactive	inactive	inactive	38.7	–
O=C1OC(C(=O)O)c2cc(O)c(O[C@H]3O[C@@H](CO)[C@H](O)[C@@H](O)[C@@H]3O)c3c(-c4ccccc4)ccc1c23 (mixture of isomers)	–	inactive	inactive	–	–	–
COc1cc2ccc(=O)c3ccc4c5ccccc5oc1c4c23	–	inactive	inactive	–	–	58.4
O=C1OCc2cc(O)c(O[C@@H]3O[C@H](CO)[C@@H](O)[C@H](O)[C@H]3O)c3c(-c4ccccc4)ccc1c23	inactive	inactive	inactive	inactive	–	–
COC(=O)c1ccc(-c2ccccc2)c2c1C(=O)C=C(OC)C2=O	–	inactive	inactive	–	–	–
COc1cc2ccc(=O)c3cc(O[C@@H]4O[C@H](CO)[C@@H](O)[C@H](O)[C@H]4O)c4c5ccccc5oc1c4c23	–	inactive	inactive	–	–	8.1
O=C1C(O)=Cc2cc(O[C@@H]3O[C@H](CO[C@@H]4O[C@H](CO)[C@@H](O)[C@H](O)[C@H]4O)[C@@H](O)[C@H](O)[C@H]3O)cc3c(-c4ccc(O)c(O)c4)ccc1c23	inactive	inactive	inactive	inactive	–	–
O=C1OC(O)c2cc(O)c(O[C@@H]3O[C@H](CO)[C@@H](O)[C@H](O)[C@H]3O)c3c(-c4ccccc4)ccc1c23 (mixture of isomers)	inactive	inactive	inactive	inactive	–	–
O=C1C=Cc2cc(O[C@@H]3O[C@H](CO)[C@@H](O)[C@H](O)[C@H]3O)cc3c(-c4ccc(O)cc4)ccc1c23	inactive	inactive	inactive	inactive	29.6	–
O=c1c(O[C@@H]2O[C@H](CO)[C@@H](O)[C@H](O)[C@H]2O)c(-c2ccc(O)c(O)c2)oc2cc(O)cc(O)c12	–	inactive	inactive	–	–	–
COC1=Cc2cc(OC)c(O[C@@H]3O[C@H](CO)[C@@H](O)[C@H](O)[C@H]3O[C@@H]3O[C@H](COC(=O)/C=C/c4ccc(O)c(O)c4)[C@@H](O)[C@H](O)[C@H]3O)c3c(-c4ccccc4)ccc(c23)C1=O	inactive	inactive	inactive	inactive	–	–
